Source: ChEMBL document CHEMBL2417469, “Synthesis of novel analogs of 2-pyrazoline obtained from [(7-chloroquinolin-4-yl)amino]chalcones and hydrazine as potential antitumor and antimalarial agents” (Eur J Med Chem, 2013)

Legend:
Assay type in all cases: functional
SNB-19 = test: Cytotoxicity against human SNB19 cells after 48 hrs by SRB assay; conditions: SNB-19, 48 h
In short: (§1)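 NCI 60-cell screen. Cells grew 24 h (37 °C, 5% CO2) before compound was added. Compounds were in DMSO and diluted in medium with gentamicin, then tested at five levels (100, 10, 1.0, 0.1, 0.01 µM) with 48 h continuous exposure. Adherent cells were fixed with TCA (10% final) and stained with 0.4% SRB, absorbance read at 515 nm. A time-zero plate was included. LC50 is the concentration giving 50% loss of protein relative to time zero.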

SW-620 = test: Cytotoxicity against human SW620 cells after 48 hrs by SRB assay; conditions: SW-620, 48 h; in short: as §1
Hs-578T = test: Cytotoxicity against human Hs578T cells after 48 hrs by SRB assay
In short: (§2)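 NCI 60-cell-line screen. Cells preincubated 24 h at 37 °C, 5% CO2; time-zero plates TCA-fixed. Compounds dissolved in DMSO and tested at five concentrations (100, 10, 1.0, 0.1, 0.01 µM) for 48 h continuous exposure. Adherent cells fixed with cold TCA (10% final), then SRB stained; absorbance at 515 nm. GI50, TGI and LC50 calculated from growth relative to time-zero and untreated controls.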

MDA-MB-231 = test: Cytotoxicity against human MDA-MB-231 cells after 48 hrs by SRB assay; conditions: MDA-MB-231, 48 h; in short: as §2
MDA-MB-435 = test: Cytotoxicity against human MDA-MB-435 cells after 48 hrs by SRB assay; conditions: MDA-MB-435, 48 h; in short: as §2
T47D = test: Cytotoxicity against human T47D cells after 48 hrs by SRB assay; in short: as §1
HCC 2998 = test: Cytotoxicity against human HCC2998 cells after 48 hrs by SRB assay; conditions: HCC 2998, 48 h; in short: as §2
DU-145 = test: Cytotoxicity against human DU145 cells after 48 hrs by SRB assay; conditions: DU-145, 48 h; in short: as §2
A549 = test: Cytotoxicity against human A549/ATCC cells after 48 hrs by SRB assay; conditions: A549, 48 h; in short: as §2
RXF 393 = test: Cytotoxicity against human RXF393 cells after 48 hrs by SRB assay; conditions: RXF 393, 48 h; in short: as §2
OVCAR-5 = test: Cytotoxicity against human OVCAR5 cells after 48 hrs by SRB assay; conditions: OVCAR-5, 48 h; in short: as §2
CCRF-CEM = test: Cytotoxicity against human CCRF-CEM cells after 48 hrs by SRB assay; in short: as §2
[1] = Cytotoxicity against human EKVX cells after 48 hrs by SRB assay; in short: as §2
NCI-H23 = test: Cytotoxicity against human NCI-H23 cells after 48 hrs by SRB assay; conditions: NCI-H23, 48 h; in short: as §2
HL-60(TB) = test: Cytotoxicity against human HL-60(TB) cells after 48 hrs by SRB assay; conditions: HL-60, 48 h; in short: as §2
UO-31 = test: Cytotoxicity against human UO31 cells after 48 hrs by SRB assay; conditions: UO-31, 48 h; in short: as §1
SF-268 = test: Cytotoxicity against human SF268 cells after 48 hrs by SRB assay; conditions: SF-268, 48 h; in short: as §2
SK-MEL-2 = test: Cytotoxicity against human SK-MEL-2 cells after 48 hrs by SRB assay; conditions: SK-MEL-2, 48 h; in short: as §2
NCI-H226 = test: Cytotoxicity against human NCI-H226 cells after 48 hrs by SRB assay; conditions: NCI-H226, 48 h; in short: as §2
HOP-92 = test: Cytotoxicity against human HOP92 cells after 48 hrs by SRB assay; conditions: HOP-92, 48 h; in short: as §2
ACHN = test: Cytotoxicity against human ACHN cells after 48 hrs by SRB assay; in short: as §2
SF-539 = test: Cytotoxicity against human SF539 cells after 48 hrs by SRB assay; conditions: SF-539, 48 h; in short: as §2
OVCAR-4 = test: Cytotoxicity against human OVCAR4 cells after 48 hrs by SRB assay; conditions: OVCAR-4, 48 h; in short: as §2
SNB-75 = test: Cytotoxicity against human SNB75 cells after 48 hrs by SRB assay; conditions: SNB-75, 48 h; in short: as §1
HOP-62 = test: Cytotoxicity against human HOP62 cells after 48 hrs by SRB assay; conditions: HOP-62, 48 h; in short: as §2
Plasmodium falciparum = test: Antimalarial activity against Plasmodium falciparum NF54 infected in human serum at 20 ug/ml after 48 hrs by fluorometric method
In short: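 Asynchronous P. falciparum NF54 at 1.5–2% parasitemia, 5% hematocrit in RPMI with 10% human serum, exposed 48 h at 37 °C under 90% N2/5% CO2/5% O2 at the stated concentration; parasite DNA stained with ethidium bromide after proteinase K lysis; viability % = (Flu treated − medium)/(Flu untreated − medium) ×100; triplicate.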

MCF7 = test: Cytotoxicity against human MCF7 cells after 48 hrs by SRB assay; conditions: MCF7, 48 h; in short: as §2
NCI-H522 = test: Cytotoxicity against human NCI-H522 cells after 48 hrs by SRB assay; conditions: NCI-H522, 48 h; in short: as §2
UACC-62 = test: Cytotoxicity against human UACC62 cells after 48 hrs by SRB assay; conditions: UACC-62, 48 h; in short: as §1
NCI-H460 = test: Cytotoxicity against human NCI-H460 cells after 48 hrs by SRB assay; conditions: NCI-H460, 48 h; in short: as §2
UACC-257 = test: Cytotoxicity against human UACC257 cells after 48 hrs by SRB assay; conditions: UACC-257, 48 h; in short: as §1
OVCAR-3 = test: Cytotoxicity against human OVCAR3 cells after 48 hrs by SRB assay; conditions: OVCAR-3, 48 h; in short: as §2
SN12C = test: Cytotoxicity against human SN12C cells after 48 hrs by SRB assay; in short: as §2
RPMI-8226 = test: Cytotoxicity against human RPMI8226 cells after 48 hrs by SRB assay; conditions: RPMI-8226, 48 h; in short: as §2
[2] = read-out: LC50 (the source's name)

O=CN1N=C(c2cccc(Nc3ccnc4cc(Cl)ccc34)c2)CC1c1ccccc1 (configuration not stated)
GI50 (SNB-19): 600 nM
LC50 (SNB-19): > 100000 nM
GI50 (SW-620): 350 nM
LC50 (SW-620): > 100000 nM
GI50 (Hs-578T): 290 nM
LC50 (50% net cell kill) (Hs-578T): > 100000 nM
GI50 (MDA-MB-231): 1150 nM
LC50 (concentration killing 50% of cells present at time zero) (MDA-MB-231): > 100000 nM
GI50 (MDA-MB-435): 130 nM
LC50 (MDA-MB-435): > 100000 nM
GI50 (T47D): 340 nM
LC50 (concentration giving 50% cell kill relative to time zero) (T47D): > 100000 nM
GI50 (HCC 2998): 1220 nM
LC50 (HCC 2998): > 100000 nM
GI50 (DU-145): 440 nM
LC50 (concentration killing 50% of cells) (DU-145): > 100000 nM
GI50 (A549): 540 nM
CC50 (A549; [2]): > 100000 nM
GI50 (RXF 393): 390 nM
LC50 (concentration killing 50% of cells) (RXF 393): > 100000 nM
GI50 (OVCAR-5): 1380 nM
LC50 (OVCAR-5): > 100000 nM
GI50 (CCRF-CEM): 370 nM
LC50 (concentration killing 50% of cells relative to time zero) (CCRF-CEM): > 100000 nM
GI50 [1]: 950 nM
LC50 [1]: > 100000 nM
GI50 (NCI-H23): 610 nM
CC50 (NCI-H23; [2]): > 100000 nM
GI50 (HL-60(TB)): 200 nM
CC50 (HL-60(TB); [2]): 4560 nM
GI50 (UO-31): 410 nM
LC50 (UO-31): > 100000 nM
GI50 (SF-268): 1040 nM
LC50 (SF-268): > 100000 nM
GI50 (SK-MEL-2): 260 nM
LC50 (SK-MEL-2): > 100000 nM
GI50 (NCI-H226): 6910 nM
LC50 (50% lethal concentration) (NCI-H226): > 100000 nM
GI50 (HOP-92): 210 nM
LC50 (concentration killing 50% of cells) (HOP-92): > 100000 nM
GI50 (ACHN): 860 nM
CC50 (ACHN; [2]): > 100000 nM
GI50 (SF-539): 310 nM
CC50 (SF-539; [2]): 35700 nM
GI50 (OVCAR-4): 560 nM
LC50 (OVCAR-4): > 100000 nM
GI50 (SNB-75): 220 nM
LC50 (50% net cell kill) (SNB-75): > 100000 nM
GI50 (HOP-62): 510 nM
LC50 (50% lethal concentration) (HOP-62): > 100000 nM
inhibition at 20 µg/mL (Plasmodium falciparum): 0%
GI50 (MCF7): 340 nM
CC50 (MCF7; [2]): > 100000 nM
GI50 (NCI-H522): 210 nM
CC50 (NCI-H522; [2]): > 100000 nM
GI50 (UACC-62): 530 nM
CC50 (UACC-62; [2]): > 100000 nM
GI50 (NCI-H460): 410 nM
LC50 (NCI-H460): > 100000 nM
GI50 (UACC-257): 330 nM
LC50 (UACC-257): > 100000 nM
GI50 (OVCAR-3): 280 nM
LC50 (OVCAR-3): 7380 nM
GI50 (SN12C): 630 nM
LC50 (50% net cell kill relative to time zero) (SN12C): > 100000 nM
GI50 (RPMI-8226): 490 nM
LC50 (concentration killing 50% of cells) (RPMI-8226): > 100000 nM
